In ChEMBL document CHEMBL3588757, “Structure-based design, synthesis and biological testing of piperazine-linked bis-epipodophyllotoxin etoposide analogs” (Bioorg Med Chem, 2015):

Legend:
[1] = tested on: UACC-257; test: Cytotoxicity against human UACC257 cells assessed as cell growth at 0.05 uM by SRB assay; assay type: functional; settings: read-out: Activity
[2] = tested on: OVCAR-5; test: Cytotoxicity against human OVCAR5 cells assessed as cell growth at 0.5 uM by SRB assay; assay type: functional; settings: read-out: Activity
[3] = tested on: SW-620; test: Cytotoxicity against human SW620 cells assessed as cell growth at 0.05 uM by SRB assay; assay type: functional; settings: read-out: Activity
[4] = tested on: HCC 2998; test: Cytotoxicity against human HCC2998 cells assessed as cell growth at 50 uM by SRB assay; assay type: functional; settings: read-out: Activity
Method in brief: (§1)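 Measured in the NCI-60 human tumour cell line panel using five-dose testing. Growth was recorded at each dose for each cell line, and a GI50 was derived for each line.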

[5] = tested on: U-251; test: Cytotoxicity against human U251 cells assessed as cell growth at 0.05 uM by SRB assay; assay type: functional; settings: read-out: Activity
[6] = tested on: NCI-H322M; test: Cytotoxicity against human NCI-H322M cells assessed as cell growth at 50 uM by SRB assay; assay type: functional; settings: read-out: Activity
[7] = tested on: MDA-MB-435; test: Cytotoxicity against human MDA-MB-435 cells assessed as cell growth at 50 uM by SRB assay; assay type: functional; settings: read-out: Activity
[8] = tested on: ACHN; test: Cytotoxicity against human ACHN cells assessed as cell growth at 5 uM by SRB assay; assay type: functional; settings: read-out: Activity
[9] = tested on: OVCAR-3; test: Cytotoxicity against human OVCAR3 cells assessed as cell growth at 50 uM by SRB assay; assay type: functional; settings: read-out: Activity
[10] = tested on: HOP-92; test: Cytotoxicity against human HOP92 cells by SRB assay; assay type: functional; method in brief: as §1
[11] = tested on: IGROV-1; test: Cytotoxicity against human IGROV1 cells assessed as cell growth at 0.005 uM by SRB assay; assay type: functional; settings: read-out: Activity; method in brief: as §1
[12] = tested on: TK-10; test: Cytotoxicity against human TK10 cells assessed as cell growth at 0.5 uM by SRB assay; assay type: functional; settings: read-out: Activity
[13] = tested on: MDA-MB-231; test: Cytotoxicity against human MDA-MB-231/ATCC cells assessed as cell growth at 5 uM by SRB assay; assay type: functional; settings: read-out: Activity
[14] = tested on: BT-549; test: Cytotoxicity against human BT549 cells assessed as cell growth at 0.005 uM by SRB assay; assay type: functional; settings: read-out: Activity
[15] = tested on: NCI-H322M; test: Cytotoxicity against human NCI-H322M cells assessed as cell growth at 0.05 uM by SRB assay; assay type: functional; settings: read-out: Activity
[16] = tested on: IGROV-1; test: Cytotoxicity against human IGROV1 cells assessed as cell growth at 5 uM by SRB assay; assay type: functional; settings: read-out: Activity
[17] = tested on: COLO 205; test: Cytotoxicity against human COLO205 cells assessed as cell growth at 0.05 uM by SRB assay; assay type: functional; settings: read-out: Activity
[18] = tested on: OVCAR-8; test: Cytotoxicity against human OVCAR8 cells assessed as cell growth at 0.005 uM by SRB assay; assay type: functional; settings: read-out: Activity
[19] = tested on: BT-549; test: Cytotoxicity against human BT549 cells assessed as cell growth at 0.05 uM by SRB assay; assay type: functional; settings: read-out: Activity
[20] = Cytotoxicity against etoposide-resistant human K/VP.5 cells assessed as cell growth inhibition after 72 hrs by MTS assay; assay type: functional, cell-based; settings: K/VP.5, 72 h
Method in brief: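 K/VP.5 cells are a K562-derived subline, 26-fold etoposide-resistant, with decreased topoisomerase IIα mRNA and protein. Cells were grown in suspension in αMEM with 10% fetal calf serum. Drugs were given from DMSO stocks, with final DMSO typically 0.4% or less. Read-out was MTS absorbance after 72 h. Typically nine concentrations were run in duplicate on two days. IC50 came from a four-parameter logistic fit.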

[21] = tested on: A549; test: Cytotoxicity against human A549/ATCC cells by SRB assay; assay type: functional
[22] = tested on: A549; test: Cytotoxicity against human A549/ATCC cells assessed as cell growth at 5 uM by SRB assay; assay type: functional; settings: read-out: Activity
[23] = tested on: SNB-19; test: Cytotoxicity against human SNB19 cells assessed as cell growth at 50 uM by SRB assay; assay type: functional; settings: read-out: Activity
[24] = tested on: OVCAR-4; test: Cytotoxicity against human OVCAR4 cells assessed as cell growth at 0.005 uM by SRB assay; assay type: functional; settings: read-out: Activity
[25] = tested on: OVCAR-3; test: Cytotoxicity against human OVCAR3 cells by SRB assay; assay type: functional
Method in brief: (§2)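 NCI-60 panel screen; 5-dose testing giving GI50 per cell line, plus a single 10 µM one-dose test. Method details not given beyond the NCI screen.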

[26] = tested on: CCRF-CEM; test: Cytotoxicity against human CCRF-CEM cells assessed as cell growth at 0.005 uM by SRB assay; assay type: functional; settings: read-out: Activity
[27] = tested on: HCT-15; test: Cytotoxicity against human HCT15 cells assessed as cell growth at 50 uM by SRB assay; assay type: functional; settings: read-out: Activity; method in brief: as §1
[28] = tested on: DU-145; test: Cytotoxicity against human DU145 cells by SRB assay; assay type: functional; method in brief: as §1
[29] = tested on: NCI-H460; test: Cytotoxicity against human NCI-H460 cells by SRB assay; assay type: functional; method in brief: as §2
[30] = tested on: LOX IMVI; test: Cytotoxicity against human LOXIMVI cells by SRB assay; assay type: functional; method in brief: as §2
[31] = tested on: ACHN; test: Cytotoxicity against human ACHN cells by SRB assay; assay type: functional
[32] = tested on: T47D; test: Cytotoxicity against human T47D cells assessed as cell growth at 5 uM by SRB assay; assay type: functional; settings: read-out: Activity
[33] = tested on: HCC 2998; test: Cytotoxicity against human HCC2998 cells assessed as cell growth at 0.05 uM by SRB assay; assay type: functional; settings: read-out: Activity; method in brief: as §1
[34] = tested on: PC-3; test: Cytotoxicity against human PC3 cells assessed as cell growth at 0.05 uM by SRB assay; assay type: functional; settings: read-out: Activity
[35] = tested on: CAKI-1; test: Cytotoxicity against human Caki1 cells assessed as cell growth at 0.05 uM by SRB assay; assay type: functional; settings: read-out: Activity
[36] = tested on: OVCAR-4; test: Cytotoxicity against human OVCAR4 cells assessed as cell growth at 0.5 uM by SRB assay; assay type: functional; settings: read-out: Activity
[37] = tested on: U-251; test: Cytotoxicity against human U251 cells assessed as cell growth at 0.5 uM by SRB assay; assay type: functional; settings: read-out: Activity
[38] = tested on: SN12C; test: Cytotoxicity against human SN12C cells assessed as cell growth at 5 uM by SRB assay; assay type: functional; settings: read-out: Activity
[39] = tested on: RPMI-8226; test: Cytotoxicity against human RPMI8226 cells by SRB assay; assay type: functional; method in brief: as §2
[40] = read-out: LC50 (the source's name)
[41] = read-out: pLC50 (the source's name) (converted)

COc1cc([C@@H]2c3cc4c(cc3[C@@H](NC(=O)CN3CCN(CCCCCCN5CCN(CC(=O)N[C@@H]6c7cc8c(cc7[C@@H](c7cc(OC)c(O)c(OC)c7)[C@H]7C(=O)OC[C@@H]76)OCO8)CC5)CC3)[C@H]3COC(=O)[C@H]23)OCO4)cc(OC)c1O
growth at 0.05 µM [1]: 113%
growth at 0.5 µM [2]: 86%
growth at 0.05 µM [3]: 91%
growth at 50 µM [4]: -10%
growth at 0.05 µM [5]: 101%
growth at 50 µM [6]: 37%
growth at 50 µM [7]: 17%
growth at 5 µM [8]: 73%
growth at 50 µM [9]: 11%
GI50 ([10]; read-out: GI50): 1.55 µM
CC50 [10, 40]: > 50 µM
TGI ([10]; read-out: TGI): > 50 µM
GI50 ([10]; read-out: pGI50 (converted)): 1.55 µM
CC50 [10, 41]: > 50.1 µM
TGI ([10]; read-out: pTGI (converted)): > 50.1 µM
growth at 0.005 µM [11]: 111%
growth at 0.5 µM [12]: 89%
growth at 5 µM [13]: 79%
growth at 0.005 µM [14]: 86%
growth at 0.05 µM [15]: 105%
growth at 5 µM [16]: 74%
growth at 0.05 µM [17]: 99%
growth at 0.005 µM [18]: 110%
growth at 0.05 µM [19]: 87%
IC50 [20]: 0.88 µM
GI50 ([21]; read-out: GI50): 0.919 µM
CC50 [21, 40]: > 50 µM
TGI ([21]; read-out: TGI): 15.2 µM
GI50 ([21]; read-out: pGI50 (converted)): 0.912 µM
CC50 [21, 41]: > 50.1 µM
TGI ([21]; read-out: pTGI (converted)): 15.1 µM
growth at 5 µM [22]: 35%
growth at 50 µM [23]: 11%
growth at 0.005 µM [24]: 85%
GI50 ([25]; read-out: GI50): 8.92 µM
CC50 [25, 40]: > 50 µM
TGI ([25]; read-out: TGI): > 50 µM
GI50 ([25]; read-out: pGI50 (converted)): 8.91 µM
CC50 [25, 41]: > 50.1 µM
TGI ([25]; read-out: pTGI (converted)): > 50.1 µM
growth at 0.005 µM [26]: 102%
growth at 50 µM [27]: 60%
GI50 ([28]; read-out: GI50): 1.66 µM
CC50 [28, 40]: > 50 µM
TGI ([28]; read-out: TGI): > 50 µM
GI50 ([28]; read-out: pGI50 (converted)): 1.66 µM
CC50 [28, 41]: > 50.1 µM
TGI ([28]; read-out: pTGI (converted)): > 50.1 µM
GI50 ([29]; read-out: GI50): 0.261 µM
CC50 [29, 40]: > 50 µM
TGI ([29]; read-out: TGI): 9.45 µM
GI50 ([29]; read-out: pGI50 (converted)): 0.263 µM
CC50 [29, 41]: > 50.1 µM
TGI ([29]; read-out: pTGI (converted)): 9.55 µM
GI50 ([30]; read-out: GI50): 0.966 µM
CC50 [30, 40]: > 50 µM
TGI ([30]; read-out: TGI): 28 µM
GI50 ([30]; read-out: pGI50 (converted)): 0.977 µM
CC50 [30, 41]: > 50.1 µM
TGI ([30]; read-out: pTGI (converted)): 28.2 µM
GI50 ([31]; read-out: GI50): 22.3 µM
CC50 [31, 40]: > 50 µM
TGI ([31]; read-out: TGI): > 50 µM
GI50 ([31]; read-out: pGI50 (converted)): 22.4 µM
CC50 [31, 41]: > 50.1 µM
TGI ([31]; read-out: pTGI (converted)): > 50.1 µM
growth at 5 µM [32]: 31%
growth at 0.05 µM [33]: 104%
growth at 0.05 µM [34]: 90%
growth at 0.05 µM [35]: 93%
growth at 0.5 µM [36]: 90%
growth at 0.5 µM [37]: 76%
growth at 5 µM [38]: 11%
GI50 ([39]; read-out: GI50): 0.89 µM
CC50 [39, 40]: > 50 µM
TGI ([39]; read-out: TGI): 4.9 µM
GI50 ([39]; read-out: pGI50 (converted)): 0.891 µM
CC50 [39, 41]: > 50.1 µM
TGI ([39]; read-out: pTGI (converted)): 4.9 µM
